Activity data for three compounds are collected here from ChEMBL document CHEMBL2331556, “Evidence for the involvement of descending pain-inhibitory mechanisms in the antinociceptive effect of hecogenin acetate” (J Nat Prod, 2013).

The subject of series [1] is Mus musculus. The series is described as follows: Antinociceptive activity in Swiss webster mouse assessed as increase in latency response at 5 mg/kg sc administered 40 mins prior to test measured for 3 hrs by warm water-tail flick test. The format is functional, organism-based. Details: dose 5 mg/kg. In short, it runs like this: (§1)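 Mice habituated to a restraint cylinder 20 min/day for 5 days. Tail tip (2 cm) immersed in 50 ± 0.5 °C water; tail-withdrawal latency recorded, 16 s cut-off. Latency taken at baseline and up to 7 h after dosing. Vehicle Tween 20 5%. Means ± SEM, n = 6 mice/group; repeated-measures two-way ANOVA with Bonferroni post hoc.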

For series [2], the system named is Mus musculus. The experiment in a line: Toxicity in Swiss webster mouse assessed as decrease in time stayed on rotarod at 10 mg/kg, ip measured after 30 mins by rotarod test. The format is organism-based. Set-up: dose 10 mg/kg, route intraperitoneal. The note with it: in vivo, 0.5 h. Background: In the rotarod test animals must keep their balance on a rotating rod.

In series [3] the test system is Mus musculus. The series is described as follows: Antinociceptive activity in Swiss webster mouse assessed as latency response at 40 mg/kg, ip administered 15 mins after 0.5 mg/kg, sc kappa-opioid receptor antagonist, nor-BNI challenge measured up to 7 hrs by warm water-tail flick test. In kind it is functional, organism-based. The method, boiled down:
as §1
A general note: In hot-plate and tail-flick tests a longer latency is read as antinociception.

The test system of series [4] is Mus musculus. The series is described as follows: Antinociceptive activity in ip dosed Swiss webster mouse assessed as increase in latency response […] by warm water-tail flick test. The format is functional, organism-based.
Series [5] deals with Mus musculus. The experiment in a line: Antinociceptive activity in Swiss webster mouse assessed as latency response at 40 mg/kg, ip administered 30 mins prior to 1 mg/kg, ip mu-opioid receptor antagonist, CTOP challenge measured up to 7 hrs by warm water-tail flick test. The format is functional, organism-based. The method, boiled down:
as §1

In series [6] the test system is Mus musculus. The series is described as follows: Antinociceptive activity in Swiss webster mouse assessed as latency response at 40 mg/kg, ip administered 15 mins after 5 mg/kg, ip nonselective opioid receptor antagonist, naloxone challenge measured up to 7 hrs by warm water-tail flick test. In kind it is functional, organism-based. In short, it runs like this:
as §1

The subject of series [7] is Mus musculus. The series is described as follows: Toxicity in Swiss webster mouse assessed as effect on motor performance at 40 mg/kg, ip measured after 30 mins by rotarod test. In kind it is organism-based. Set-up: dose 40 mg/kg, route intraperitoneal. The note with it: in vivo, 0.5 h. In short, it runs like this: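 Rotarod. Mice pre-selected 24 h earlier; those failing to stay on the bar for two consecutive 120 s periods were excluded. Dosing ip: test agent 40 mg/kg, or vehicle (Tween 20 5%, 200 μL). Time on rod recorded up to 120 s and reported as group mean time (s). n = 6/group; ANOVA with Tukey post hoc.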

In series [8] the test system is Mus musculus. The experiment in a line: Activation of neurons in Swiss webster mouse periaqueductal gray assessed as increase in number of Fos-positive cells at 5 to 40 mg/kg, ip measured after 2 hrs by immunohistochemical analysis. The format is functional, organism-based. The method, boiled down: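 Mice given 5, 10, 20 or 40 mg/kg ip or vehicle, perfused 2 h later. Frozen 20 μm transverse periaqueductal gray sections: PBS washes, 0.1 M glycine, blocked in 1% BSA, overnight rabbit anti-Fos, then 1 h Alexa Fluor 594 anti-rabbit. No-primary control included. Fos-positive cells counted; n = 6/group; ANOVA with Tukey post hoc.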

The test system of series [9] is Mus musculus. The series is described as follows: Antinociceptive activity in Swiss webster mouse assessed as latency response at 40 mg/kg, ip administered 5 mins after 3 mg/kg, sc delta-opioid receptor antagonist, naltrindole challenge measured up to 7 hrs by warm water-tail flick test. In kind it is functional, organism-based. The method, boiled down:
as §1

The subject of series [10] is Mus musculus. The series is described as follows: Antinociceptive activity in Swiss webster mouse assessed as latency response at 40 mg/kg, ip administered 30 mins after 2 mg/kg, ip KATP channel blocker, glibenclamide challenge measured up to 7 hrs by warm water-tail flick test. In kind it is functional, organism-based. The method, boiled down: as §1

Each structure is given as a SMILES string. Active and inactive are the calls of the source.

Consider `CN1CC[C@]23c4c5ccc(O)c4O[C@H]2[C@@H](O)C=C[C@H]3[C@H]1C5`, for which the result in the series with Mus musculus [1] was Active.

Turning to `CN1C(=O)CN=C(c2ccccc2)c2cc(Cl)ccc21` [DIAZEPAM], the Activity entry with Mus musculus [2] was “Toxic”.

Regarding `CC(=O)O[C@H]1CC[C@@]2(C)[C@@H](CC[C@@H]3[C@@H]2CC(=O)[C@]2(C)[C@@H]4[C@H](C[C@@H]32)O[C@]2(CC[C@@H](C)CO2)[C@H]4C)C1` [HECOGENIN ACETATE], the outcome with Mus musculus [3], with Mus musculus [5], with Mus musculus [6], with Mus musculus [9] and with Mus musculus [10] was inactive. Moreover, the Activity result was “Dose-dependent effect” with Mus musculus [4] and “Non-toxic” in the series on Mus musculus [7]. Also, the outcome in the series with Mus musculus [8] was Active.
